CHOP inhibitor: CHOP inhibition in unfolded protein response. CHO-K1 CHOP-promoter luciferase, tunicamycin-induced, 15-18 h. inhibition, % at 10 µM. actives 3.8% (n = 220,000). AID 2732;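 active = compounds that reduced the stress-induced luciferase reporter signal by more than about 70% of percent inhibition, limit read from the data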
UPR CHOP act: apoptotic UPR (CHOP) activation. actives 0.34% (n = 330,000). activation, % at 10 µM. CHO-CHOP luciferase reporter, luminescence; percent of tunicamycin response over DMSO baseline. AID 449763;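 active = at 10 µM dose, activation of 40% or more, normalized to positive control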
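Test system: CHO CHOP reporter cells. Input: 500 CHO-CHOP cells per well. Medium: F12 with 10% FBS. Technique: luciferase luminescence. Measure: percent activation relative to tunicamycin control. Dosing: 10 µM compound, 0.5% DMSO. Timing: 16-18 h cell attachment, then 6 h compound exposure, 37 °C.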
A1 inh: inhibitors of the anti-apoptotic protein A1, read as caspase activation. MEF A1-2A-BIM cells, Caspase-Glo 3/7 luminescence, 3 h; percent of clofoctol response, vehicle zero. caspase activation, % (concentration not given with the values). AID 2462. actives 0.066% (n = 330,000);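 active = over half of replicate activation scores above 10%, or exactly half above 10 with the replicate mean above 10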
XBP1 UPR activ: adaptive UPR (XBP1) activation | actives 0.33% (n = 330,000) | CHO-XBP1 luciferase reporter, IRE1-XBP1 UPR activation, luminescence; percent of tunicamycin response, DMSO as zero | activation, % at 20 µM;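 active = versus positive control, 20 µM dose yields 30% or more activation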
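Material: CHO cell line with stable XBP1 luciferase reporter; schedule: 16-18 h cell attachment at 37 °C, then 6 h compound exposure; signal: glow luminescence from Steady-Glo reagent; medium: serum-containing F12 medium, 10% FBS; benchmarks: tunicamycin 10 µg/mL and vehicle-only wells; read-out: percent activation relative to tunicamycin reference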
Large screens that a line does not name were inactive; ! = not active in a repeat. This excerpt belongs to a sample that is enriched for hits.

CCCNNC(=O)C(O)(c1cccc(C)c1)c1cccc(C)c1	none
CCn1c(O)c(N=N)c2ccccc21	none
Cc1ccc(S(=O)(=O)N/N=C2/CCCCC2C2CCCCC2)cc1[N+](=O)[O-] (stereo not drawn)	CHOP inhibitor 79
O=C(CCN1C(=O)C2C3C=CC(C3)C2C1=O)Nc1ccc2c(c1)OCO2 (stereo not drawn)	none
c1csc(CSc2nc3ccccc3s2)c1	CHOP inhibitor 86
Cc1ccc2[nH]c3c(c2c1)CCCC3NC(=O)CCl (stereo not drawn)	A1 inh 5.3 (no result: CHOP inhibitor)
COc1ccc(CNn2c(C)nc3ccccc3c2=O)cc1	none
CC(Nc1n[nH]c(=O)[nH]c1=O)C(=O)N/N=C/c1ccccc1 (stereo not drawn)	none
N#Cc1c(NC(=O)CSc2ncn[nH]2)sc2c1CCCC2	CHOP inhibitor 78
C=CCn1c(C)cc(C(=O)CSc2nc3ccccc3o2)c1C	CHOP inhibitor 74
O=S(=O)(NCc1ccco1)N1CCOCC1	none
COc1ccccc1CCNCc1ccc(OC)c(OCc2ccccc2)c1	CHOP inhibitor 81.8
Cn1c(C(C#N)C(=O)Cc2cccc3ccccc23)nc2ccccc21 (stereo not drawn)	CHOP inhibitor 75
CCN(CC)S(=O)(=O)c1cc(NC(=O)CCc2c(C)noc2C)ccc1C	none (no result: CHOP inhibitor)
CCCCN(CC)S(=O)(=O)c1ccc(C(=O)Nc2nnc(-c3ccccc3Cl)o2)cc1	CHOP inhibitor 88
Cc1cccc2sc(NC(=O)CN(C)S(=O)(=O)c3cccs3)nc12	none
CCOC(=O)/C(N=Nc1ccc(Cl)cc1)=C(/O)c1ccc([N+](=O)[O-])cc1	CHOP inhibitor 86
COc1ccc(-c2cc(C3CCN(c4ccc(C(C)=O)cc4[N+](=O)[O-])CC3)[nH]n2)cc1	CHOP inhibitor 86
CCOc1ccc(C(=O)c2cc([N+](=O)[O-])ccc2Cl)cc1	CHOP inhibitor 82
CSc1ccccc1NC(=O)COc1ccc(Cl)cc1Cl	none
Fc1ccc(-c2nnc3n2CCCCC3)cc1	none
Cc1cc(NS(=O)(=O)c2ccc(NC(=O)C3CCCCC3)cc2)no1	none (no result: CHOP inhibitor)
Oc1nc(Nc2ccc(Cl)cc2Cl)sc1/C=C1\C=Nc2ccccc21	CHOP inhibitor 73
COc1ccccc1N1CCN(Cc2nc(N)nc(Nc3ccc(C)c(Cl)c3)n2)CC1	CHOP inhibitor 76
O=C(Cc1c(Cl)cccc1Cl)NCCc1ccc(Cl)cc1	CHOP inhibitor 75
Clc1nc(-c2ccccc2)cc(-c2ccc(Br)cc2)n1	none (no result: CHOP inhibitor)
CCS(=O)(=O)N1Cc2ccccc2CC1C(=O)Nc1nc2ccccc2s1 (stereo not drawn)	none
O=C(COc1ccc2ccccc2c1)Nc1nc2ccccc2[nH]1	CHOP inhibitor 78
C=CCn1c(-c2csc(-c3ccc(Cl)cc3)n2)n[nH]c1=S	CHOP inhibitor 72
COC(=O)c1sccc1NC(=S)N1CC(C)CC(C)C1 (stereo not drawn)	CHOP inhibitor 93, A1 inh inconclusive (no result: UPR CHOP act, XBP1 UPR activ)
COC(=O)c1sccc1NC(=O)C1CC2CCC1C2 (stereo not drawn)	CHOP inhibitor 94
Cc1ccc(-n2nc(C)c3c(C)c(CCC(=O)NCc4ccco4)c(C)nc32)cc1	CHOP inhibitor 70
CN(Cc1ccccc1)C(=O)CN1C(=O)NC2(CCCC2)C1=O	none (no result: CHOP inhibitor)
COc1ccc(N(C(=O)CNC(=O)c2cccs2)C(C(=O)NCC2CCCO2)c2ccccc2)cc1OC (stereo not drawn)	none
Cn1c(CNC(=O)c2ccc(Cl)cc2)nnc1SCC(=O)Nc1sc2c(c1C#N)CCCC2	CHOP inhibitor 91
Fc1cccc(CN(C2=NCCN2)c2c(Cl)cccc2Cl)c1	none (no result: CHOP inhibitor)
Brc1ccc(CN2CCN(Cc3c[nH]c4ccccc34)CC2)cc1	none (no result: CHOP inhibitor)
Cn1c(-c2ccco2)n[nH]c1=S	none
CC(=O)c1c(C)[nH]c(C(=O)OCC(=O)Nc2ccc(C)cc2[N+](=O)[O-])c1C	CHOP inhibitor 89
COc1ccc(S(=O)(=O)N2CCN(C3CCCCCCC3)CC2)cc1	CHOP inhibitor 74!
COc1ccc(/C=C/C(=O)c2ccccc2)cc1COc1ccc(F)cc1	none
Cc1ccc(C)c(NC(=O)c2ccccc2O)c1	CHOP inhibitor 77
CCCC1=C(C(=O)OCC)C(c2ccc(OC)c(C)c2OC)C(C#N)=C(N)O1 (stereo not drawn)	CHOP inhibitor 72
CN(CC(=O)Nc1ccc(Cl)c(Cl)c1)C(=O)CN1C(=O)NC2(CCCC2)C1=O	none (no result: CHOP inhibitor)
Cc1cccc(-c2cc3c(nn2)-c2ccccc2C3=O)c1	none
